Source: PubChem
hERG rescue: hERG (human) protection from proarrhythmic block | 310,000 compounds, 0.51% hits | Q12809 | activation (rescue from dofetilide block), less the hit threshold, % at 10 µM | CHO-hERG, FluxOR thallium flux, dofetilide IC70 present;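 active means activation above the mean of controls blocked by dofetilide plus 5 SD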;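 further: thallium influx through hERG after potassium depolarization seen as dye fluorescence rise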
Target sequence (Q12809 whole entry, looked up): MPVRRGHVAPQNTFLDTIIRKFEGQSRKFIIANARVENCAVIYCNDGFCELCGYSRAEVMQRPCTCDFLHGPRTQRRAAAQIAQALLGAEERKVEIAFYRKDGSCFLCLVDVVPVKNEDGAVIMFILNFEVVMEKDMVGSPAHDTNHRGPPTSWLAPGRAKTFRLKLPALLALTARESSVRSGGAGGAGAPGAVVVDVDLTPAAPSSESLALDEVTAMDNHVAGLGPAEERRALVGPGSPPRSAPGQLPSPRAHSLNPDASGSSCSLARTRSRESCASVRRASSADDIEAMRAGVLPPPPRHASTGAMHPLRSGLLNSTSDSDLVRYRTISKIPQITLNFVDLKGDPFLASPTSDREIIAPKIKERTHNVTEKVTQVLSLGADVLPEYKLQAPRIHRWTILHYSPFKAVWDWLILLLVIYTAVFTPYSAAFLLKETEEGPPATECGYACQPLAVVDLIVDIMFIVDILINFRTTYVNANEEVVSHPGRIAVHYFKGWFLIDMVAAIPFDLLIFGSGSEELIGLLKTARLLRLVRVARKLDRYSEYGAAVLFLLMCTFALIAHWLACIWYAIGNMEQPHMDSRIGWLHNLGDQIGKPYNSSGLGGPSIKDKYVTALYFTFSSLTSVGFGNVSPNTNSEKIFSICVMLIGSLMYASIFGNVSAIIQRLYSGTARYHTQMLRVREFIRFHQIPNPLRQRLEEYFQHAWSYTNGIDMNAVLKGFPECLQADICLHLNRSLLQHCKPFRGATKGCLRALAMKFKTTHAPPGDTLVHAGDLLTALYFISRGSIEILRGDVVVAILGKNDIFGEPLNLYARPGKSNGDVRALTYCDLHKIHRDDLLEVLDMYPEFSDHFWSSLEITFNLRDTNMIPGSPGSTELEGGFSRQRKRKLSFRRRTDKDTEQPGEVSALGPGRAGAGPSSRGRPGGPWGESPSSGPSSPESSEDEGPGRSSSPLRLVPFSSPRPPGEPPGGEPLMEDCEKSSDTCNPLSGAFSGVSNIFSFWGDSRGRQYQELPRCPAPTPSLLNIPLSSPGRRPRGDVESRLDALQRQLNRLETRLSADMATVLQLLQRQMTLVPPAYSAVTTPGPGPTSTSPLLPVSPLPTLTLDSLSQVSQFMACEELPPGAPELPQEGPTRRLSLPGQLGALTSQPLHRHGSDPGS
Kir21 block: Kir2.1 (mouse) channel inhibition; P35561; HEK293-Kir2.1, FluxOR thallium flux fluorescence; hits give low values; B-score at 10 µM; 310,000 compounds, 0.85% hits; AID 1672;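 active means fluorescence ratio B-score at or below minus 3 SD of library scores, with starting-brightness B-score within 2 SD, cut at about -4.2 in these data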;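 further: channel flux triggered by added potassium and thallium sulfate stimulus; B-score of peak minus minimum fluorescence over baseline after thallium stimulus; more negative B-score means stronger Kir2.1 block with less thallium influx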
KCNK9 inh: blocks the human KCNK9 two-pore domain potassium channel | HEK293 KCNK9, FluxOR thallium flux fluorescence; hits give low values | 310,000 compounds, 1.2% hits | B-score at 10 µM;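 active means ratio B-score over 3 SD below the library mean, with starting fluorescence within 5 SD of its mean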;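 further: negative B-score means less thallium flux so channel inhibition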
KCNQ1 block: inhibitors of human KCNQ1 potassium channel. CHO-K1 KCNQ1, FluxOR thallium flux fluorescence; hits give high values. B-score at 10 µM. 310,000 compounds, 1.3% hits;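 active means compounds whose thallium flux B-score, printed positive for inhibition, exceeds three library SD while starting fluorescence stays within three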;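 further: channel opened by potassium depolarization with thallium stimulus after 20 min compound exposure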
KCNQ1 pot: potentiates or activates the human KCNQ1 potassium channel | P51787 | CHO-K1 KCNQ1, thallium flux FluxOR fluorescence; hits give high values | B-score at 10 µM | 310,000 compounds, 0.35% hits;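 active means fluorescence ratio B-score, a plate-corrected score, at least three library SD, with initial intensity B-score within 5 SD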
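Assay system: CHO-K1 cells stably expressing KCNQ1. Medium: assay buffer for compound exposure, DMSO matched across wells. Timing: 37 °C overnight plating, 90-min dark dye load, 20-min compound pretreatment. Signal: kinetic FluxOR fluorescence, 10 s baseline plus 110 s post-stimulus.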
KCNK3 block: human KCNK3 channel inhibition, primary screen; O14649; CHO-KCNK3 thallium flux, FluxOR fluorescence; hits give low values; B-score at 10 µM; 340,000 compounds, 0.84% hits; AID 602410;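 active means B-score under library mean minus 4 SD, starting fluorescence ratio at most library mean plus 5 SD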;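 further: more negative B-score means stronger inhibition of thallium flux through KCNK3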
KCNK9 inh conf: confirmation of human KCNK9 potassium channel inhibitors. AID 492992. shares compounds with KCNK9 inh. HEK293 KCNK9 cells, FluxOR thallium flux fluorescence. 4,900 compounds, 43% hits. inhibition, % at 10 µM;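 active means thallium signal inhibited by more than 5 SD of the compound-free buffer control wells, on both duplicate plates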;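 further: 0% = assay buffer control wells without compound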
Kir2-1 spec: tests whether KCNK9 modulators also affect mouse Kir2.1; shares compounds with KCNK9 inh; Kir2.1 cells, FluxOR thallium flux fluorescence; inhibition, % at 10 µM; 4,900 compounds, 4% hits;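 active means thallium signal drop more than 5 SD beyond the mean of the no-compound control wells, seen in both duplicate plates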;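 further: signal is fluorescence rise after thallium addition divided by baseline fluorescence; plate controls were assay buffer only for no effect and full block by chlorpromazine control for full effect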
HEK293 Tl ctr: second check of KCNK9 modulator effects in non-induced HEK293 cells. inhibition, % at 10 µM. shares compounds with KCNK9 inh. AID 492997. 4,900 compounds, 40% hits. FluxOR thallium flux;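 active means thallium signal drop beyond 5 SD of the untreated control mean, on both duplicate plates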;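 further: plate controls were buffer only IC0 wells for no effect and SID17386958 at its maximal inhibitory level for full effect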
Starred values were filed as active, the others as inactive; i = inactive; · = no result given. Most compounds without a hit are left out; they make up all but 3.8% or so of the library.

SMILES	hERG rescue	Kir21 block	KCNK9 inh	KCNQ1 block	KCNQ1 pot	KCNK3 block	KCNK9 inh conf	Kir2-1 spec	HEK293 Tl ctr
CC(=O)NC(c1ccc(C(C)C)cc1)c1c(O)ccc2ccccc12 (centres undefined)	-1.9	-0.5	i	i	i	i	·	·	·
O=C(Nc1ccc(N2CCOCC2)cc1)c1ccc(COc2ccccc2)cc1	-10.8	0.67	i	i	i	i	·	·	·
Cc1ccc(C(=O)OCC(=O)N2C(C)CCCC2C)cc1S(=O)(=O)N1CCCCC1 (centres undefined)	-9.2	-0.12	i	i	i	i	·	·	·
O=C(O)CN1CCN(Cc2ccc(Cl)cc2)C1=O	-6.8	-1.09	i	i	i	i	·	·	·
O=C(CSCC(=O)N1CCOCC1)Nc1nc(-c2ccccc2)cs1	-7.1	-0.13	i	i	i	i	·	·	·
COc1cccc(CN(C)Cc2cc(=O)oc3cc(O)c(Cl)cc23)c1	-13.9	-0.17	i	i	i	i	·	·	·
Cc1cccc(/C=C/C(=O)c2cc(Br)ccc(=O)c2O)c1	-1.7	0.95	i	i	25*	i	i	i	i
CC(C)C(NC(=O)c1ccc(C(C)(C)C)cc1)C(=O)NCC(c1ccccc1)N(C)C (centres undefined)	-11.6	-2.11	i	i	i	i	·	·	·
CC1(C)C(=O)Nc2ccccc2N1C(=O)COC(=O)COc1ccc(C#N)cc1	-5.7	0.89	i	i	i	i	·	·	·
O=C(CNC(=O)c1ccc(Cl)c([N+](=O)[O-])c1)OCN1C(=O)c2ccccc2C1=O	-14.4	-1.21	i	i	i	i	·	·	·
CCCOc1ccc(N2CC(C(=O)NC3=NCCS3)CC2=O)cc1 (centres undefined)	-11.8	-0.39	i	i	i	i	·	·	·
COc1ccccc1NS(=O)(=O)c1ccc(OC)c(OC)c1	2.6	-2.73	i	i	i	i	·	·	·
Cc1ccc(OCCCCN2CCCCC2)c(C)c1	-3.4	0.68	i	i	i	i	·	·	·
COc1ccccc1NC(=O)/C(=C/c1cccc([N+](=O)[O-])c1)c1ccccc1	-10.3	0.38	-8.62*	6*	i	i	54.0%*	i	38.0%*
CCN(CC(=O)Nc1cc(S(=O)(=O)N2CCOCC2)ccc1Cl)Cc1ccccc1	·	·	·	·	·	i	·	·	·
COc1cccc(C(=O)OCC(=O)Nc2cc(C)on2)c1OC	·	·	·	·	·	i	·	·	·
CCOc1cc(CNc2ccc3c(c2)OCCO3)cc(Br)c1OC	-7.7	-1.16	i	i	i	i	i	i	i
COc1ccc(CN2CCCC(C(=O)c3cccc(OC(C)C)c3)C2)cc1Cn1cccn1 (centres undefined)	-23.3	-0.76	i	i	i	i	i	i	i
CCN(Cc1ccccc1)S(=O)(=O)c1ccc(OC)c2ncccc12	-8.1	-2.13	i	i	i	i	·	·	·
O=[N+]([O-])c1cc2oc3c(c2c(C=NCc2ccccc2)c1O)CCCC3	-2.2	-0.29	i	i	i	i	·	·	·
COc1cccc(CNC(=O)c2ccc(CS(=O)(=O)Cc3ccccc3C)o2)c1	-12.0	-1.05	i	i	i	i	·	·	·
Cc1cc(C)c(NC(=O)c2cccc3c2C(=O)N(C2CCCCC2)C3)c(C)c1	-12.4	0.01	-12*	i	i	i	i	i	52.0%*
Nn1c(SCC(=O)Nc2ccc(Oc3ccccc3)cc2)nnc1C1CC1	-7.6	1.05	i	i	i	i	i	i	i
O=C(COC(=O)C1CCC(=O)N1)Nc1ccccc1Br (centres undefined)	-13.9	2.3	i	i	i	i	·	·	·
O=C(CN(C1CCCCC1)S(=O)(=O)c1ccc(Cl)cc1)N1CCOCC1	-18.3	-0.39	i	i	i	i	·	·	·
SMILES	hERG rescue	Kir21 block	KCNK9 inh	KCNQ1 block	KCNQ1 pot	KCNK3 block	KCNK9 inh conf	Kir2-1 spec	HEK293 Tl ctr
CC1CC(C)(C)N(C(=O)CN2CCN(C)CC2)c2ccccc21 (centres undefined)	-7.4	0.02	i	i	i	i	·	·	·
COC(=O)c1cc(NC(=O)C2(S(=O)(=O)c3ccc(C)cc3)CC2)cc(C(=O)OC)c1	-5.1	0.9	i	i	i	i	i	i	i
O=c1c(O)c(-c2ccccc2)oc2cc(O)cc(O)c12	·	·	·	·	·	i	·	·	·
CCN(CC)S(=O)(=O)c1cccc(NC2=NCC(C)S2)c1 (centres undefined)	-3.7	-0.15	i	i	i	i	·	·	·
Cc1c(NC(=O)N(C)c2ccccc2)c(=O)n(-c2ccccc2)n1C	2.3	1.51	i	i	i	i	·	·	·
Cc1ccccc1OCc1nnc(SCC(=O)O)n1-c1ccccc1	-1.6	-0.07	i	i	i	i	·	·	·
CCCCCCCCCC[N+](C)(C)CC/C=C1/c2ccccc2Sc2ccc(Cl)cc21	-14.3	-0.81	-12.5*	i	i	i	58.5%*	50.0%*	i
O=C(CCSc1ccccc1Cl)Nc1cccc([N+](=O)[O-])c1	-14.5	1.83	i	i	i	i	i	i	30.0%*
O=S(=O)(Nc1ncnc2scc(-c3ccc(F)cc3)c12)c1cc(F)ccc1F	-19.3	-0.03	i	6*	i	i	i	i	i
Cc1ccc([N+](=O)[O-])cc1N=Nc1c(C)[nH]n(C(N)=S)c1=O	-4.0	-0.31	i	i	i	i	·	·	·
COc1ccccc1NC(=O)c1ccccc1C(=O)N(C)Cc1ccccc1	·	·	·	·	·	i	·	·	·
CN(C)/N=C/c1ccc([N+](=O)[O-])cc1[N+](=O)[O-]	-8.5	0.02	i	i	i	i	·	·	·
